Reference: ChEMBL document CHEMBL1811814, “Synthesis and evaluation of indole, pyrazole, chromone and pyrimidine based conjugates for tumor growth inhibitory activities--development of highly efficacious cytotoxic agents” (Eur J Med Chem, 2010)

Columns and labels:
Format in all cases: functional
EKVX = assay: Growth inhibition of human EKVX cells
UACC-257 [1] = assay: Growth inhibition of human UACC257 cells
SF-539 [2] = assay: Growth inhibition of human SF539 cells
OVCAR-8 [3] = assay: Growth inhibition of human OVCAR8 cells
SF-268 = assay: Growth inhibition of human SF268 cells
LOX IMVI = assay: Growth inhibition of human LOXIMVI cells
OVCAR-3 [4] = assay: Growth inhibition of human OVCAR3 cells
TK-10 = assay: Growth inhibition of human TK10 cells
HOP-92 = assay: Growth inhibition of human HOP92 cells assessed tumor cell growth at 10^-5 M; parameters: scale not given: the % may be the effect or the level left
Outline: (§1)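 NCI 60-human-tumor-cell-line panel screen. Each compound was tested at a single concentration of 10^-5 M, and percent growth of tumor cells was recorded for each cell line. Growth inhibition was expressed from these percent-growth values.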

HCT-116 [5] = assay: Growth inhibition of human HCT116 cells
M14 = assay: Growth inhibition of human M14 cells
NCI-H460 = assay: Growth inhibition of human NCI-H460 cells assessed tumor cell growth at 10^-5 M; parameters: scale not given: the % may be the effect or the level left; outline: as §1
BT-549 [6] = assay: Growth inhibition of human BT549 cells assessed tumor cell growth at 10^-5 M; parameters: scale not given: the % may be the effect or the level left; outline: as §1
HOP-62 = assay: Growth inhibition of human HOP62 cells assessed tumor cell growth at 10^-5 M; parameters: scale not given: the % may be the effect or the level left; outline: as §1
SK-MEL-5 = assay: Growth inhibition of human SK-MEL-5 cells
PC-3 [7] = assay: Growth inhibition of human PC3 cells
UO-31 = assay: Growth inhibition of human UO31 cells
MDA-MB-231 = assay: Growth inhibition of human MDA-MB-231 cells
ACHN = assay: Growth inhibition of human ACHN cells
BT-549 [8] = assay: Growth inhibition of human BT549 cells
MOLT-4 = assay: Growth inhibition of human MOLT4 cells
[9] = Growth inhibition of human RPMI8266 cells
RXF 393 = assay: Growth inhibition of human RXF393 cells
HCT-116 [10] = assay: Growth inhibition of human HCT116 cells assessed tumor cell growth at 10^-5 M; parameters: scale not given: the % may be the effect or the level left; outline: as §1
SN12C = assay: Growth inhibition of human SN12C cells assessed tumor cell growth at 10^-5 M; parameters: scale not given: the % may be the effect or the level left; outline: as §1
HCT-15 [11] = assay: Growth inhibition of human HCT15 cells
SK-OV-3 = assay: Growth inhibition of human SKOV3 cells
SK-MEL-2 [12] = assay: Growth inhibition of human SK-MEL-2 cells assessed tumor cell growth at 10^-5 M; parameters: scale not given: the % may be the effect or the level left; outline: as §1
A549 = assay: Growth inhibition of human A549 cells
786-0 [13] = assay: Growth inhibition of human 786-0 cells assessed tumor cell growth at 10^-5 M; parameters: scale not given: the % may be the effect or the level left; outline: as §1
K562 = assay: Growth inhibition of human K562 cells
A498 = assay: Growth inhibition of human A498 cells
COLO 205 = assay: Growth inhibition of human COLO205 cells
SK-MEL-2 [14] = assay: Growth inhibition of human SK-MEL-2 cells
OVCAR-5 = assay: Growth inhibition of human OVCAR5 cells
UACC-257 [15] = assay: Growth inhibition of human UACC257 cells assessed tumor cell growth at 10^-5 M; parameters: scale not given: the % may be the effect or the level left
Outline: (§2)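 Single-dose screen at 10^-5 M across the 60 human tumor cell line panel, run to NCI standards. The value is the percent growth of each cell line in the presence of compound. Compounds active at this dose moved on to five-concentration testing (10^-4 to 10^-8 M).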

SF-295 = assay: Growth inhibition of human SF295 cells assessed tumor cell growth at 10^-5 M; parameters: scale not given: the % may be the effect or the level left; outline: as §1
SF-539 [16] = assay: Growth inhibition of human SF539 cells assessed tumor cell growth at 10^-5 M; parameters: scale not given: the % may be the effect or the level left; outline: as §1
NCI-H322M [17] = assay: Growth inhibition of human NCI-H322M cells
NCI-H322M [18] = assay: Growth inhibition of human NCI-H322M cells assessed tumor cell growth at 10^-5 M; parameters: scale not given: the % may be the effect or the level left; outline: as §1
NCI/ADR-RES [19] = assay: Growth inhibition of human NCI/ADR-RES cells assessed tumor cell growth at 10^-5 M; parameters: scale not given: the % may be the effect or the level left; outline: as §1
OVCAR-3 [20] = assay: Growth inhibition of human OVCAR3 cells assessed tumor cell growth at 10^-5 M; parameters: scale not given: the % may be the effect or the level left; outline: as §1
OVCAR-4 = assay: Growth inhibition of human OVCAR4 cells assessed tumor cell growth at 10^-5 M; parameters: scale not given: the % may be the effect or the level left; outline: as §1
NCI/ADR-RES [21] = assay: Growth inhibition of human NCI/ADR-RES cells
DU-145 = assay: Growth inhibition of human DU145 cells assessed tumor cell growth at 10^-5 M; parameters: scale not given: the % may be the effect or the level left; outline: as §1
HCT-15 [22] = assay: Growth inhibition of human HCT15 cells assessed tumor cell growth at 10^-5 M; parameters: scale not given: the % may be the effect or the level left; outline: as §1
SK-MEL-28 = assay: Growth inhibition of human SK-MEL-28 cells assessed tumor cell growth at 10^-5 M; parameters: scale not given: the % may be the effect or the level left; outline: as §1
PC-3 [23] = assay: Growth inhibition of human PC3 cells assessed tumor cell growth at 10^-5 M; parameters: scale not given: the % may be the effect or the level left; outline: as §1
MDA-MB-435 [24] = assay: Growth inhibition of human MDA-MB-435 cells assessed tumor cell growth at 10^-5 M; parameters: scale not given: the % may be the effect or the level left; outline: as §1
OVCAR-8 [25] = assay: Growth inhibition of human OVCAR8 cells assessed tumor cell growth at 10^-5 M; parameters: scale not given: the % may be the effect or the level left; outline: as §1
NCI-H23 = assay: Growth inhibition of human NCI-H23 cells assessed tumor cell growth at 10^-5 M; parameters: scale not given: the % may be the effect or the level left; outline: as §1
786-0 [26] = assay: Growth inhibition of human 786-0 cells
MDA-MB-435 [27] = assay: Growth inhibition of human MDA-MB-435 cells
[28] = Growth inhibition of human Hs 578T cells assessed tumor cell growth at 10^-5 M; parameters: scale not given: the % may be the effect or the level left; outline: as §1
SW-620 = assay: Growth inhibition of human SW620 cells assessed tumor cell growth at 10^-5 M; parameters: scale not given: the % may be the effect or the level left; outline: as §2
[29] = read-out: LC50 (the source's name)

O=C1/C(=C\c2coc3ccccc3c2=O)c2ccccc2N1c1c(Cl)cccc1Cl showed a GI50 (EKVX) of 2.8 µM, a CC50 (EKVX; [29]) greater than 100 µM and a GI50 (UACC-257 [1]) of 4.5 µM. It also gave a CC50 (UACC-257 [1]; [29]) greater than 100 µM, a GI50 (SF-539 [2]) of 3 µM and a CC50 (SF-539 [2]; [29]) greater than 100 µM. The GI50 (OVCAR-8 [3]) was 5.4 µM, the CC50 (OVCAR-8 [3]; [29]) was greater than 100 µM and the GI50 (SF-268) was 3.3 µM. The CC50 (SF-268; [29]) was greater than 100 µM, the GI50 (LOX IMVI) was 1.5 µM and the CC50 (LOX IMVI; [29]) was 57.5 µM. For the same molecule, the GI50 (OVCAR-3 [4]) was 2.6 µM, the CC50 (OVCAR-3 [4]; [29]) was greater than 100 µM and the GI50 (TK-10) was 3.3 µM. For the same molecule, the CC50 (TK-10; [29]) was greater than 100 µM, the Activity (HOP-92) was 32.08% and the GI50 (HCT-116 [5]) was 1.9 µM. It also gave a CC50 (HCT-116 [5]; [29]) greater than 100 µM, a GI50 (M14) of 5.2 µM and a CC50 (M14; [29]) greater than 100 µM. It also gave an Activity (NCI-H460) of 19.05%, an Activity (BT-549 [6]) of 41.11% and an Activity (HOP-62) of 68.24%. For the same molecule, the GI50 (SK-MEL-5) was 2.4 µM, the CC50 (SK-MEL-5; [29]) was greater than 100 µM and the GI50 (PC-3 [7]) was 1.3 µM. The CC50 (PC-3 [7]; [29]) was greater than 100 µM, the GI50 (UO-31) was 1.8 µM and the CC50 (UO-31; [29]) was greater than 100 µM. For the same molecule, the GI50 (MDA-MB-231) was 3.8 µM, the CC50 (MDA-MB-231; [29]) was greater than 100 µM and the GI50 (ACHN) was 4.1 µM. It also gave a CC50 (ACHN; [29]) greater than 100 µM, a GI50 (BT-549 [8]) of 2.8 µM and a CC50 (BT-549 [8]; [29]) greater than 100 µM. It also gave a GI50 (MOLT-4) of 2.9 µM, a GI50 [9] of 1.2 µM and a CC50 [9, 29] of 69.1 µM. It also gave a GI50 (RXF 393) of 1.8 µM, a CC50 (RXF 393; [29]) of 69.1 µM and an Activity (HCT-116 [10]) of 35.61%. For the same molecule, the Activity (SN12C) was 59.48%, the GI50 (HCT-15 [11]) was 0.6 µM and the CC50 (HCT-15 [11]; [29]) was greater than 100 µM. For the same molecule, the GI50 (SK-OV-3) was 35.4 µM, the CC50 (SK-OV-3; [29]) was greater than 100 µM and the Activity (SK-MEL-2 [12]) was 85.69%. It also gave a GI50 (A549) of 4.2 µM, a CC50 (A549; [29]) greater than 100 µM and an Activity (786-0 [13]) of 27.05%. It also gave a GI50 (K562) of 2 µM, a CC50 (K562; [29]) greater than 100 µM and a GI50 (A498) of 4.3 µM. It also gave a CC50 (A498; [29]) greater than 100 µM, a GI50 (COLO 205) of 3.8 µM and a GI50 (SK-MEL-2 [14]) of 2.7 µM. It also gave a CC50 (SK-MEL-2 [14]; [29]) of 61.6 µM, a GI50 (OVCAR-5) of 20.8 µM and a CC50 (OVCAR-5; [29]) greater than 100 µM. For the same molecule, the Activity (UACC-257 [15]) was 61.22%, the Activity (SF-295) was -12.01% and the Activity (SF-539 [16]) was 49.4%. It also gave a GI50 (NCI-H322M [17]) of 5.8 µM, a CC50 (NCI-H322M [17]; [29]) greater than 100 µM and an Activity (NCI-H322M [18]) of 73.67%. The Activity (NCI/ADR-RES [19]) was 36.14%, the Activity (OVCAR-3 [20]) was 16.79% and the Activity (OVCAR-4) was 49.54%. The GI50 (NCI/ADR-RES [21]) was 3.3 µM, the CC50 (NCI/ADR-RES [21]; [29]) was greater than 100 µM and the Activity (DU-145) was 24.59%. For the same molecule, the Activity (HCT-15 [22]) was 24.69%, the Activity (SK-MEL-28) was 47.32% and the Activity (PC-3 [23]) was 31.81%. The Activity (MDA-MB-435 [24]) was 14.46%, the Activity (OVCAR-8 [25]) was 31.58% and the Activity (NCI-H23) was 55.41%. It also gave a GI50 (786-0 [26]) of 3 µM, a CC50 (786-0 [26]; [29]) greater than 100 µM and a GI50 (MDA-MB-435 [27]) of 2.6 µM. The CC50 (MDA-MB-435 [27]; [29]) was greater than 100 µM, the Activity [28] was 27.37% and the Activity (SW-620) was 35%.
